Experimental data as given in ChEMBL document CHEMBL4359929, “Piperidine and piperazine inhibitors of fatty acid amide hydrolase targeting excitotoxic pathology” (Bioorg Med Chem, 2019).
Calls of active or inactive are those of the source. No cut-off for these calls is given here.

Legend:
Monoglyceride lipase = molecular target: T1, Monoglyceride lipase (Homo sapiens, UniProt Q99685); assay: Inhibition of human recombinant His-tagged MGL expressed in Escherichia coli BL21 DE3 cells using AHMMCE as substrate preincubated with enzyme for 15 mins followed by substrate addition and measured after every 15 mins for 3 hrs by fluorescence based assay
T1 sequence (Q99685 whole entry): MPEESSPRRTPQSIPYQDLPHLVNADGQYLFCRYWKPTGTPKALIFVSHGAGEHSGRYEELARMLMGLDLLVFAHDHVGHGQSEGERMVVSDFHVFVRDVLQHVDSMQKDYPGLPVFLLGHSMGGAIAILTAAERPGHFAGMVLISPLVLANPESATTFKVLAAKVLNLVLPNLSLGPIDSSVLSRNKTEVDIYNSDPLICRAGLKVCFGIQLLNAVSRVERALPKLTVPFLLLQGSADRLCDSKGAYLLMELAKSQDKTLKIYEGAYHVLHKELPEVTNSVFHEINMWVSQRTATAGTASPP
Procedure, shortened: (§1)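 Fluorescent enzyme assay in throughput format. Human recombinant FAAH or purified rat FAAH used arachidonoyl 7-amino-4-methylcoumarin amide as substrate; human recombinant MGL was run by a similar fluorometric procedure.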

[1] = molecular target: T2, Fatty-acid amide hydrolase 1 (Rattus norvegicus, UniProt P97612); assay: Inhibition of rat recombinant His/GST-tagged FAAH expressed in Escherichia coli cells using AAMCA as substrate incubated for 15 mins followed by substrate addition and measured after every 20 mins for 4 hrs by fluorescence based assay; procedure, shortened: as §1
T2 sequence (P97612 whole entry): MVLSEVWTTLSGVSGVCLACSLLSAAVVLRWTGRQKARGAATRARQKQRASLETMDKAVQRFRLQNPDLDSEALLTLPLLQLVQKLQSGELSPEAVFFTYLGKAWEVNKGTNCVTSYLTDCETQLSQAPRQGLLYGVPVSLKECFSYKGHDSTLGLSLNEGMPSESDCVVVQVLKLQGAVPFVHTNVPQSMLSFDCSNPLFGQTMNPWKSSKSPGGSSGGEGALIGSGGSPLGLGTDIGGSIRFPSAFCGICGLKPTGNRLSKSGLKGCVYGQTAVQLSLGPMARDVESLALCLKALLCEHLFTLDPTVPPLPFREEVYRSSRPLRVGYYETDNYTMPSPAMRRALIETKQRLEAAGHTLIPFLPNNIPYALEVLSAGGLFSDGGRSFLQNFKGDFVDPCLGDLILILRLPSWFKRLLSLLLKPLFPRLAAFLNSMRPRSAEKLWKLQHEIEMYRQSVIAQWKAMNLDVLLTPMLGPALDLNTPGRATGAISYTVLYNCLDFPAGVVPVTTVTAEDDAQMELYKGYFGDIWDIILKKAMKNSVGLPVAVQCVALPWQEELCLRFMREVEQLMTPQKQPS

[2] = molecular target: Cannabinoid receptor 2 (Homo sapiens) (UniProt P34972); assay: Displacement of [3H]CP55940 from human CB2 receptor expressed in HEK293 cells by competition-equilibrium binding analysis; type: cell-based
Procedure, shortened: (§2)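 HEK293 cell membranes expressing mouse or human CB2; competition-equilibrium binding against [3H]CP-55,940.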

[3] = Selectivity ratio of IC50 for human recombinant His-tagged MGL expressed in Escherichia coli BL21 DE3 cells to IC50 for rat recombinant His/GST-tagged FAAH expressed in Escherichia coli cells by fluorescence based assay
[4] = molecular target: Cannabinoid receptor 1 (Rattus norvegicus) (UniProt P20272); assay: Displacement of [3H]CP55940 from CB1 receptor in rat brain by competition-equilibrium binding analysis
Target sequence in this assay (P20272 whole entry, looked up): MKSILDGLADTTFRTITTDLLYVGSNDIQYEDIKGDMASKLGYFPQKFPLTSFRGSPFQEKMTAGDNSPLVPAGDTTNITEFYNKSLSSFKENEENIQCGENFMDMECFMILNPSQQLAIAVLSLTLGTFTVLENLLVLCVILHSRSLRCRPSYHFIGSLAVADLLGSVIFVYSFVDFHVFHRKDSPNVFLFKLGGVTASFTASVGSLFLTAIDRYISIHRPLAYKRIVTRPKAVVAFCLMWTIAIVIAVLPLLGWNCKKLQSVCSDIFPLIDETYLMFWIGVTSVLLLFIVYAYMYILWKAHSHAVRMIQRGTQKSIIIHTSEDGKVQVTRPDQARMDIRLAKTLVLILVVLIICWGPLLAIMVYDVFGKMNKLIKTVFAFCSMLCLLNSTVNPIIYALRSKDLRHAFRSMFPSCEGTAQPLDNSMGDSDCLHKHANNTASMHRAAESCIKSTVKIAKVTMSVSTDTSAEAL

[5] = Selectivity ratio of IC50 for human full length ABHD6 expressed in Escherichia coli cells to IC50 for rat recombinant His/GST-tagged FAAH expressed in Escherichia coli cells by fluorescence based assay
Homo sapiens [6] = species: Homo sapiens; assay: Selectivity ratio of IC50 for human full length ABHD6 expressed in Escherichia coli cells to IC50 for human recombinant MBP-tagged FAAH expressed in Escherichia coli cells by fluorescence based assay
[7] = molecular target: Cannabinoid receptor 2 (Mus musculus) (UniProt P47936); assay: Displacement of [3H]CP55940 from mouse CB2 receptor expressed in HEK293 cells by competition-equilibrium binding analysis; type: cell-based; procedure, shortened: as §2
[8] = molecular target: T3, Fatty-acid amide hydrolase 1 (Homo sapiens, UniProt O00519); assay: Inhibition of human recombinant MBP-tagged FAAH expressed in Escherichia coli cells using AAMCA as substrate incubated for 15 mins followed by substrate addition and measured after every 20 mins for 4 hrs by fluorescence based assay; procedure, shortened: as §1
T3 sequence (O00519 whole entry): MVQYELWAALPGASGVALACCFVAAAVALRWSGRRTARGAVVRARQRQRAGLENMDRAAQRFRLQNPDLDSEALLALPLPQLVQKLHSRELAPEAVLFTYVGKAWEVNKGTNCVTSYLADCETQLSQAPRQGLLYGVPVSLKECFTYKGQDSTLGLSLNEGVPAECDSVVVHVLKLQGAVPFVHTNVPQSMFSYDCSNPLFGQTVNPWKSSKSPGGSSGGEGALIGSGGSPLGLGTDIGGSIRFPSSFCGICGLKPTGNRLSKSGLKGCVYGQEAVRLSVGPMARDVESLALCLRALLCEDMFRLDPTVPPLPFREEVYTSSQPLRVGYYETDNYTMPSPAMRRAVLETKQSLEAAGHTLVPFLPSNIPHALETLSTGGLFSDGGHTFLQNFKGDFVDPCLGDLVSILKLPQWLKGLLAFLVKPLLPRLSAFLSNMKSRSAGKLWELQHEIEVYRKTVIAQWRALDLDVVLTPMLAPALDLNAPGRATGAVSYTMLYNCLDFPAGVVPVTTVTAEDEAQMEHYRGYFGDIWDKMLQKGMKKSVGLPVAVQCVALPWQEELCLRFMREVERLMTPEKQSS

[9] = molecular target: Cannabinoid receptor 1 (Rattus norvegicus) (UniProt P20272); assay: Displacement of [3H]CP55940 from CB1 receptor in rat brain by competition-equilibrium binding analysis; type: tissue-based
Procedure, shortened: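 Rat brain membranes as CB1 source; competition-equilibrium binding against [3H]CP-55,940.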
Target sequence in this assay (P20272 whole entry): as the sequence (P20272 whole entry, looked up) above

Homo sapiens [10] = species: Homo sapiens; assay: Selectivity ratio of IC50 for human recombinant His-tagged MGL expressed in Escherichia coli BL21 DE3 cells to IC50 for human recombinant MBP-tagged FAAH expressed in Escherichia coli cells by fluorescence based assay

Cannabinoid receptor 2 (Homo sapiens), sequence (P34972 whole entry): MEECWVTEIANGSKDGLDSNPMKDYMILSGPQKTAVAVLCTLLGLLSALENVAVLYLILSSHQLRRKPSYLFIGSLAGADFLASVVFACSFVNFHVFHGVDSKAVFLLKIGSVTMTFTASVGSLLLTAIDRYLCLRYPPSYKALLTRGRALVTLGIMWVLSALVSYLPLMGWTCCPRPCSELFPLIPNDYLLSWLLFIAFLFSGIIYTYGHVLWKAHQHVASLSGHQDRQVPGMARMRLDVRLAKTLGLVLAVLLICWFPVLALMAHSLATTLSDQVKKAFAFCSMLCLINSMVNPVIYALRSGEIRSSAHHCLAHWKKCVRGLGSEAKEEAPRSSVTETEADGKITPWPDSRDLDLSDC
Cannabinoid receptor 2 (Mus musculus), sequence (P47936 whole entry): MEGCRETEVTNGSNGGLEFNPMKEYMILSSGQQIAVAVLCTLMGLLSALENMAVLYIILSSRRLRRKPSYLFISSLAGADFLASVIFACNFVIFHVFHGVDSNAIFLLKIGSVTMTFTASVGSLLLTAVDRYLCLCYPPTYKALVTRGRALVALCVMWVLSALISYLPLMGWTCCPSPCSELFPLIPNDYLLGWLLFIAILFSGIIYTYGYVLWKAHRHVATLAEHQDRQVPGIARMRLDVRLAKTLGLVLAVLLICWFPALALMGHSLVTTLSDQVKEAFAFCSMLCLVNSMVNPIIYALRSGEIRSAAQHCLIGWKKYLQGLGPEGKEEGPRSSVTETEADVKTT

SMILES: Cc1noc(C2CCN(C(=O)Oc3cccc(N4CCS(=O)(=O)CC4)c3)CC2)n1
- IC50 (Monoglyceride lipase): > 1 µM
- IC50 [1]: 0.12 µM
- Activity [2]: inactive
- Ratio IC50 [3]: > 1000
- Activity [4]: inactive
- Ratio IC50 [5]: > 1000
- Ratio IC50 (Homo sapiens [6]): > 1000
- Activity [7]: inactive
- IC50 [8]: 0.147 µM
- Activity [9]: inactive
- Ratio IC50 (Homo sapiens [10]): > 1000

SMILES: N#Cc1ccc(N2CCN(C(=O)Oc3cccc(N4CCS(=O)(=O)CC4)c3)CC2)cc1
- IC50 (Monoglyceride lipase): > 1 µM
- IC50 [1]: 0.0627 µM
- Activity [2]: inactive
- Ratio IC50 [3]: > 1000
- Activity [4]: inactive
- Ratio IC50 [5]: > 1000
- Ratio IC50 (Homo sapiens [6]): > 1000
- Activity [7]: inactive
- IC50 [8]: 0.0893 µM
- Activity [9]: inactive
- Ratio IC50 (Homo sapiens [10]): > 1000

SMILES: Cc1ccccc1C1CCN(C(=O)Oc2cccc(N3CCS(=O)(=O)CC3)c2)CC1
- IC50 (Monoglyceride lipase): > 1 µM
- IC50 [1]: 0.0103 µM
- Activity [2]: inactive
- Ratio IC50 [3]: > 1000
- Activity [4]: inactive
- Ratio IC50 [5]: > 1000
- Ratio IC50 (Homo sapiens [6]): > 1000
- Activity [7]: inactive
- IC50 [8]: 0.0159 µM
- Activity [9]: inactive
- Ratio IC50 (Homo sapiens [10]): > 1000

SMILES: CN(C)c1ccc(C2CCN(C(=O)Oc3cccc(N4CCOCC4)c3)CC2)cc1
- IC50 (Monoglyceride lipase): > 1 µM
- IC50 [1]: 0.0147 µM
- Activity [2]: inactive
- Ratio IC50 [3]: > 1000
- Activity [4]: inactive
- Ratio IC50 [5]: > 1000
- Ratio IC50 (Homo sapiens [6]): > 1000
- Activity [7]: inactive
- IC50 [8]: 0.031 µM
- Activity [9]: inactive
- Ratio IC50 (Homo sapiens [10]): > 1000

SMILES: O=C(Oc1cccc(N2CCS(=O)(=O)CC2)c1)N1CCC(O)(c2ccccc2)CC1
- IC50 (Monoglyceride lipase): > 1 µM
- IC50 [1]: 0.0781 µM
- Activity [2]: inactive
- Ratio IC50 [3]: > 1000
- Activity [4]: inactive
- Ratio IC50 [5]: > 1000
- Ratio IC50 (Homo sapiens [6]): > 1000
- Activity [7]: inactive
- IC50 [8]: 0.172 µM
- Activity [9]: inactive
- Ratio IC50 (Homo sapiens [10]): > 1000

SMILES: O=C(Oc1cccc(N2CCS(=O)(=O)CC2)c1)N1CCC(c2ccncc2)CC1
- IC50 (Monoglyceride lipase): > 1 µM
- IC50 [1]: 0.0755 µM
- Activity [2]: inactive
- Ratio IC50 [3]: > 1000
- Activity [4]: inactive
- Ratio IC50 [5]: > 1000
- Ratio IC50 (Homo sapiens [6]): > 1000
- Activity [7]: inactive
- IC50 [8]: 0.132 µM
- Activity [9]: inactive
- Ratio IC50 (Homo sapiens [10]): > 1000

SMILES: O=C(Oc1cccc(N2CCS(=O)(=O)CC2)c1)N1CCN(c2ccccn2)CC1
- IC50 (Monoglyceride lipase): > 1 µM
- IC50 [1]: 0.102 µM
- Activity [2]: inactive
- Ratio IC50 [3]: > 1000
- Activity [4]: inactive
- Ratio IC50 [5]: > 1000
- Ratio IC50 (Homo sapiens [6]): > 1000
- Activity [7]: inactive
- Activity [9]: inactive
- Ratio IC50 (Homo sapiens [10]): > 1000
